Measurements reported in ChEMBL document CHEMBL3751743, “Synthesis and anti-cancer screening of novel heterocyclic-(2H)-1,2,3-triazoles as potential anti-cancer agents” (Medchemcomm, 2015).

Tests used:
[1] = Cytotoxicity against human Hs578T cells assessed as reduction of cell viability after 48 hrs by calcein-AM-based fluorescence analysis; assay type: functional; settings: Hs-578T
Method in brief: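 Cells seeded at 3,000 per well in DMEM with 10% FBS and left overnight at 37 °C. A range of compound concentrations or vehicle was then added for 48 h. Cells were washed with DPBS pH 7.4 and loaded with 2 μM calcein-AM for 30 min at 25 °C. Fluorescence read at ex 490/em 520 nm; viability is given relative to untreated control (100%). Mean ± s.d.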

[2] = Cytotoxicity against human SW620 cells after 48 hrs by SRB assay; assay type: functional; settings: SW-620, 48 h
Method in brief: (§1)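 NCI-60 five-dose screen: compounds dissolved in DMSO/H2O, tested at five 10-fold dilutions (10^-4 to 10^-8 M) for 48 h. Growth measured by sulforhodamine B optical density at time zero and after 48 h drug or vehicle exposure. Percentage growth calculated relative to control. GI50 is the molar concentration giving 50% reduction in net cell growth versus day-0 cell numbers.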

MCF7 = assay: Cytotoxicity against human MCF7 cells after 48 hrs by SRB assay; assay type: functional; settings: MCF7, 48 h; method in brief: as §1
SK-MEL-5 = assay: Cytotoxicity against human SK-MEL-5 cells after 48 hrs by SRB assay; assay type: functional; settings: SK-MEL-5, 48 h; method in brief: as §1
[3] = Cytotoxicity against human HCT116 cells after 48 hrs by SRB assay; assay type: functional; settings: HCT-116, 48 h; method in brief: as §1
[4] = Cytotoxicity against human HCT15 cells after 48 hrs by SRB assay; assay type: functional; settings: HCT-15, 48 h; method in brief: as §1
NCI-H522 = assay: Cytotoxicity against human NCI-H522 cells after 48 hrs by SRB assay; assay type: functional; settings: NCI-H522, 48 h; method in brief: as §1
[5] = Cytotoxicity against human UO31 cells after 48 hrs by SRB assay; assay type: functional; settings: UO-31, 48 h
Method in brief: (§2)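 NCI-60 five-dose screen. Compounds dissolved in DMSO/H2O and tested at five 10-fold dilutions (10^-4 to 10^-8 M) for 48 h. Growth read by sulforhodamine B optical density at time zero and after 48 h of exposure to compound or vehicle. Percent growth calculated against control. GI50 is the molar concentration giving 50% reduction in net cell growth relative to cell number on day 0.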

[6] = Cytotoxicity against human OVCAR4 cells after 48 hrs by SRB assay; assay type: functional; settings: OVCAR-4, 48 h; method in brief: as §1
[7] = Cytotoxicity against human HCC2998 cells after 48 hrs by SRB assay; assay type: functional; settings: HCC 2998, 48 h; method in brief: as §1
[8] = Cytotoxicity against human HL-60(TB) cells after 48 hrs by SRB assay; assay type: functional; settings: HL-60, 48 h; method in brief: as §1
[9] = Cytotoxicity against human SF268 cells after 48 hrs by SRB assay; assay type: functional; settings: SF-268, 48 h; method in brief: as §1
U-251 = assay: Cytotoxicity against human U251 cells after 48 hrs by SRB assay; assay type: functional; settings: U-251, 48 h; method in brief: as §2
A498 = assay: Cytotoxicity against human A498 cells after 48 hrs by SRB assay; assay type: functional; settings: A498, 48 h; method in brief: as §1
KM12 = assay: Cytotoxicity against human KM12 cells after 48 hrs by SRB assay; assay type: functional; settings: KM12, 48 h; method in brief: as §1
SN12C = assay: Cytotoxicity against human SN12C cells after 48 hrs by SRB assay; assay type: functional; method in brief: as §1
[10] = Cytotoxicity against human TK10 cells after 48 hrs by SRB assay; assay type: functional; settings: TK-10, 48 h; method in brief: as §2
[11] = Cytotoxicity against human DU145 cells after 48 hrs by SRB assay; assay type: functional; settings: DU-145, 48 h; method in brief: as §1
NCI-H23 = assay: Cytotoxicity against human NCI-H23 cells after 48 hrs by SRB assay; assay type: functional; settings: NCI-H23, 48 h; method in brief: as §1
[12] = Cytotoxicity against human RXF393 cells after 48 hrs by SRB assay; assay type: functional; settings: RXF 393, 48 h; method in brief: as §1
[13] = Cytotoxicity against human UACC257 cells after 48 hrs by SRB assay; assay type: functional; settings: UACC-257, 48 h; method in brief: as §2
K562 = assay: Cytotoxicity against human K562 cells after 48 hrs by SRB assay; assay type: functional; settings: K562, 48 h; method in brief: as §1
[14] = Cytotoxicity against human NCI-ADR-RES cells after 48 hrs by SRB assay; assay type: functional; method in brief: as §1
ACHN = assay: Cytotoxicity against human ACHN cells after 48 hrs by SRB assay; assay type: functional; method in brief: as §1
MDA-MB-435 = assay: Cytotoxicity against human MDA-MB-435 cells after 48 hrs by SRB assay; assay type: functional; settings: MDA-MB-435, 48 h; method in brief: as §1
Tubulin = Tubulin (Sus scrofa, UniProt P02554+P02550); assay: Inhibition of porcine brain tubulin polymerization by spectrophotometric analysis
Method in brief: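 Tubulin at 4 mg/mL in cold 80 mM PIPES pH 6.9 with 2 mM MgCl2, 0.5 mM EGTA, GTP and 10% glycerol. Compound (added as 10x stock in 50% DMSO) or DMSO was preincubated 2 min at 37 °C in a prewarmed plate. Cold tubulin was then added, and polymerization at 37 °C was followed by A340 over time. Dose-response, mean ± s.d., n=3.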

HT-29 = assay: Cytotoxicity against human HT-29 cells after 48 hrs by SRB assay; assay type: functional; settings: HT-29, 48 h; method in brief: as §1
[15] = Cytotoxicity against human COLO205 cells after 48 hrs by SRB assay; assay type: functional; settings: COLO 205, 48 h; method in brief: as §1
[16] = Cytotoxicity against human RPMI8226 cells after 48 hrs by SRB assay; assay type: functional; settings: RPMI-8226, 48 h; method in brief: as §1
[17] = Cytotoxicity against human LOXIMVI cells after 48 hrs by SRB assay; assay type: functional; settings: LOX IMVI; method in brief: as §1
[18] = Cytotoxicity against human SKOV3 cells after 48 hrs by SRB assay; assay type: functional; settings: SK-OV-3, 48 h; method in brief: as §1
SK-MEL-2 = assay: Cytotoxicity against human SK-MEL-2 cells after 48 hrs by SRB assay; assay type: functional; settings: SK-MEL-2, 48 h; method in brief: as §1
[19] = Cytotoxicity against human Hs 578T cells after 48 hrs by SRB assay; assay type: functional; method in brief: as §1
[20] = Cytotoxicity against human OVCAR8 cells after 48 hrs by SRB assay; assay type: functional; settings: OVCAR-8, 48 h; method in brief: as §1
786-0 = assay: Cytotoxicity against human 786-0 cells after 48 hrs by SRB assay; assay type: functional; settings: 786-0, 48 h; method in brief: as §1
[21] = Cytotoxicity against human PC3 cells after 48 hrs by SRB assay; assay type: functional; settings: PC-3, 48 h; method in brief: as §1
[22] = Cytotoxicity against human MOLT4 cells after 48 hrs by SRB assay; assay type: functional; settings: MOLT-4, 48 h; method in brief: as §1
M14 = assay: Cytotoxicity against human M14 cells after 48 hrs by SRB assay; assay type: functional; settings: M14, 48 h; method in brief: as §1
NCI-H226 = assay: Cytotoxicity against human NCI-H226 cells after 48 hrs by SRB assay; assay type: functional; settings: NCI-H226, 48 h; method in brief: as §1
T47D = assay: Cytotoxicity against human T47D cells after 48 hrs by SRB assay; assay type: functional; method in brief: as §2
[23] = Cytotoxicity against human OVCAR3 cells after 48 hrs by SRB assay; assay type: functional; settings: OVCAR-3, 48 h; method in brief: as §1
SR = assay: Cytotoxicity against human SR cells after 48 hrs by SRB assay; assay type: functional; method in brief: as §1
[24] = Cytotoxicity against human SF539 cells after 48 hrs by SRB assay; assay type: functional; settings: SF-539, 48 h; method in brief: as §1
[25] = Cytotoxicity against human OVCAR5 cells after 48 hrs by SRB assay; assay type: functional; settings: OVCAR-5, 48 h; method in brief: as §1
MDA-MB-468 = assay: Cytotoxicity against human MDA-MB-468 cells after 48 hrs by SRB assay; assay type: functional; settings: MDA-MB-468, 48 h; method in brief: as §1
MDA-MB-231 = assay: Cytotoxicity against human MDA-MB-231 cells after 48 hrs by SRB assay; assay type: functional; settings: MDA-MB-231, 48 h; method in brief: as §1
CCRF-CEM = assay: Cytotoxicity against human CCRF-CEM cells after 48 hrs by SRB assay; assay type: functional; method in brief: as §1
[26] = Cytotoxicity against human HOP92 cells after 48 hrs by SRB assay; assay type: functional; settings: HOP-92, 48 h; method in brief: as §1
[27] = Cytotoxicity against human SNB75 cells after 48 hrs by SRB assay; assay type: functional; settings: SNB-75, 48 h; method in brief: as §1
NCI-H460 = assay: Cytotoxicity against human NCI-H460 cells after 48 hrs by SRB assay; assay type: functional; settings: NCI-H460, 48 h; method in brief: as §1
[28] = Cytotoxicity against human BT549 cells after 48 hrs by SRB assay; assay type: functional; settings: BT-549, 48 h; method in brief: as §1
[29] = Cytotoxicity against human SF295 cells after 48 hrs by SRB assay; assay type: functional; settings: SF-295, 48 h; method in brief: as §1
[30] = Cytotoxicity against human Caki1 cells after 48 hrs by SRB assay; assay type: functional; settings: CAKI-1, 48 h; method in brief: as §1
[31] = Cytotoxicity against human UACC62 cells after 48 hrs by SRB assay; assay type: functional; settings: UACC-62, 48 h; method in brief: as §2
A549 = assay: Cytotoxicity against human A549 cells after 48 hrs by SRB assay; assay type: functional; settings: A549, 48 h; method in brief: as §1
[32] = Cytotoxicity against human SNB19 cells after 48 hrs by SRB assay; assay type: functional; settings: SNB-19, 48 h; method in brief: as §1

SMILES: COc1cc(-c2n[nH]nc2-c2cc3ccccc3o2)cc(OC)c1OC
- GI50 [1]: 20 nM

SMILES: COc1cc(OC)cc(-c2n[nH]nc2-c2cc3ccccc3s2)c1
- GI50 [1]: 65 nM

SMILES: COc1cc(OC)cc(-c2n[nH]nc2-c2c[nH]c3ccccc23)c1
- GI50 [2]: 35 nM
- GI50 (MCF7): 29 nM
- GI50 (SK-MEL-5): 34 nM
- GI50 [3]: 31 nM
- GI50 [4]: 31 nM
- GI50 (NCI-H522): 13 nM
- GI50 [5]: 62 nM
- GI50 [6]: 2670 nM
- GI50 [7]: 251 nM
- GI50 [8]: 33 nM
- GI50 [9]: 67 nM
- GI50 (U-251): 54 nM
- GI50 (A498): 33 nM
- GI50 (KM12): 45 nM
- GI50 (SN12C): 69 nM
- GI50 [10]: 83 nM
- GI50 [11]: 75 nM
- GI50 (NCI-H23): 124 nM
- GI50 [12]: 52 nM
- GI50 [13]: > 100000 nM
- GI50 (K562): 31 nM
- GI50 [14]: 30 nM
- GI50 (ACHN): 45 nM
- GI50 (MDA-MB-435): 10 nM
- IC50 (Tubulin): 13500 nM
- GI50 (HT-29): 31 nM
- GI50 [15]: 35 nM
- GI50 [16]: 53 nM
- GI50 [17]: 55 nM
- GI50 [18]: 34 nM
- GI50 (SK-MEL-2): 31 nM
- GI50 [19]: 31 nM
- GI50 [20]: 70 nM
- GI50 (786-0): 30 nM
- GI50 [21]: 38 nM
- GI50 [22]: 63 nM
- GI50 (M14): 31 nM
- GI50 (NCI-H226): 75 nM
- GI50 (T47D): 44 nM
- GI50 [23]: 28 nM
- GI50 (SR): 47 nM
- GI50 [24]: 24 nM
- GI50 [25]: 416 nM
- GI50 (MDA-MB-468): 37 nM
- GI50 (MDA-MB-231): 76 nM
- GI50 (CCRF-CEM): 37 nM
- GI50 [26]: 29 nM
- GI50 [27]: 25 nM
- GI50 (NCI-H460): 38 nM
- GI50 [28]: 17 nM
- GI50 [29]: 26 nM
- GI50 [30]: 38 nM
- GI50 [31]: 34 nM
- GI50 (A549): 88 nM
- GI50 [32]: 56 nM
